Laboratory results: ChEMBL document CHEMBL4219132, “Sulfamic acid promoted one-pot synthesis of phenanthrene fused-dihydrodibenzo-quinolinones: Anticancer activity, tubulin polymerization inhibition and apoptosis inducing studies” (Bioorg Med Chem, 2018)
The source made the active and inactive calls. The rule behind the calls is not given here.

Columns and labels:
HCT-116 = assay: Cytotoxicity against human HCT116 cells assessed as cell growth inhibition after 48 hrs by MTT assay; format: functional, cell-based; conditions: HCT-116, 48 h
Method in brief: (§1)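 MTT assay. Cells were seeded at 1×10^4 per well in their medium with 10% FBS and allowed 24 h at 37 °C. Compound diluted in medium was added alongside a vehicle control and left for 48 h. MTT (0.5 mg/mL) was then added for 4 h, formazan dissolved in DMSO, and absorbance read at 570 nm. IC50 is the concentration inhibiting 50% of cells.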

A549 [1] = assay: Induction of apoptosis in human A549 cells assessed as cell shrinkage at 10 uM after 48 hrs by AO/EB double staining based fluorescence microscopy; format: functional
Method in brief: (§2)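 A549 cells (1×10^6 cell/ml) were treated with different concentrations for 48 h at 37 °C in 5% CO2. Acridine orange and ethidium bromide (10 μg/mL each) were added, and after 10 min cells were viewed by fluorescence microscopy (ex 488/em 550 nm) at 200x.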

A549 [2] = assay: Induction of apoptosis in human A549 cells assessed as late apoptotic cells at 10 uM after 48 hrs by Annexin-V/propidium iodide staining based flow cytometry (reference value: 0.71%); format: functional
A549 [3] = assay: Induction of apoptosis in human A549 cells assessed as viable cells at 2.5 uM after 48 hrs by Annexin-V/propidium iodide staining based flow cytometry (reference value: 93.39%); format: functional; conditions: A549, 48 h, read-out: Activity
A549 [4] = assay: Cell cycle arrest in human A549 cells assessed as accumulation at sub G1 phase after 48 hrs by propidium iodide-staining based flow cytometry; format: functional
A549 [5] = assay: Induction of apoptosis in human A549 cells assessed as early apoptotic cells at 2.5 uM after 48 hrs by Annexin-V/propidium iodide staining based flow cytometry (reference value: 5.27%); format: functional
A549 [6] = assay: Induction of apoptosis in human A549 cells assessed as viable cells at 5 uM after 48 hrs by Annexin-V/propidium iodide staining based flow cytometry (reference value: 93.39%); format: functional; conditions: A549, 48 h, read-out: Activity
A549 [7] = assay: Induction of ROS generation in human A549 cells after 24 hrs by DCFDA dye-based fluorescent microscopy; format: functional, cell-based
Method in brief: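 A549 cells (1×10^6 cells/mL) were left to adhere overnight, then treated 24 h with 1.25, 2.5, 5.0 or 10.0 μM. Medium was replaced with medium containing 10 μM DCFDA for 30 min in the dark. Fluorescence was read on a plate reader (ex 488/em 525 nm) and cells were imaged by fluorescence microscopy. NAC and H2O2 (positive control) were included. Mean ± SEM, n=3.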

A549 [8] = assay: Induction of apoptosis in human A549 cells assessed as necrotic cells at 2.5 uM after 48 hrs by Annexin-V/propidium iodide staining based flow cytometry (reference value: 0.63%); format: functional
A549 [9] = assay: Induction of apoptosis in human A549 cells assessed as early apoptotic cells at 1.25 uM after 48 hrs by Annexin-V/propidium iodide staining based flow cytometry (reference value: 5.27%); format: functional
[10] = Inhibition of pig brain tubulin polymerization assessed as reduction in tubulin assembly by fluorescence-based assay; design: species or system Sus scrofa
Method in brief: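 Kit assay with porcine brain tubulin (2 mg/mL) in 80 mM PIPES pH 6.9, 2.0 mM MgCl2, 0.5 mM EGTA, 1.0 mM GTP and glycerol. Test compound was used at final 10, 5, 2.5 or 1.25 μM. Polymerization was followed for 1 h at 37 °C by fluorescence reporter incorporation (ex 360/em 440 nm). Runs were in duplicate, and IC50 is the concentration inhibiting 50% of assembly versus control.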

A549 [11] = assay: Cytotoxicity against human A549 cells assessed as reduction in cell viability by measuring cell detachment at 1.25 to 10 uM after 48 hrs by phase contrast microscopy; format: functional, cell-based
Method in brief: (§3)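 A549 cells (1×10^5 cells/mL) were plated in 6-well plates and left to adhere overnight. They were then incubated 48 h with 1.25, 2.5, 5.0 or 10.0 μM and examined for morphological changes by phase contrast microscopy at 200X.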

A549 [12] = assay: Induction of apoptosis in human A549 cells assessed as early apoptotic cells at 5 uM after 48 hrs by Annexin-V/propidium iodide staining based flow cytometry (reference value: 5.27%); format: functional
PC-3 = assay: Cytotoxicity against human PC3 cells assessed as cell growth inhibition after 48 hrs by MTT assay; format: functional, cell-based; conditions: PC-3, 48 h; method in brief: as §1
A549 [13] = assay: Induction of apoptosis in human A549 cells assessed as viable cells at 1.25 uM after 48 hrs by Annexin-V/propidium iodide staining based flow cytometry (reference value: 93.39%); format: functional; conditions: A549, 48 h, read-out: Activity
A549 [14] = assay: Cell cycle arrest in human A549 cells assessed as accumulation at sub G1 phase at 10 uM after 48 hrs by propidium iodide-staining based flow cytometry (reference value: 4.52 +/- 2.47%); format: functional
A549 [15] = assay: Cytotoxicity against human A549 cells assessed as reduction in cell viability by measuring cell shrinkage at 1.25 to 10 uM after 48 hrs by phase contrast microscopy; format: functional, cell-based; method in brief: as §3
MCF7 = assay: Cytotoxicity against human MCF7 cells assessed as cell growth inhibition after 48 hrs by MTT assay; format: functional, cell-based; conditions: MCF7, 48 h; method in brief: as §1
A549 [16] = assay: Induction of mitochondrial membrane potential loss in human A549 cells assessed as depolarized cell population at 10 uM after 24 hrs by JC-1-dye based flow-cytometry (reference value: 8.31 +/- 3.72%)
A549 [17] = assay: Induction of apoptosis in human A549 cells assessed as necrotic cells at 5 uM after 48 hrs by Annexin-V/propidium iodide staining based flow cytometry (reference value: 0.63%); format: functional
A549 [18] = assay: Induction of apoptosis in human A549 cells assessed as late apoptotic cells at 1.25 uM after 48 hrs by Annexin-V/propidium iodide staining based flow cytometry (reference value: 0.71%); format: functional
A549 [19] = assay: Induction of apoptosis in human A549 cells assessed as apoptotic body formation at 10 uM after 48 hrs by AO/EB double staining based fluorescence microscopy; format: functional, cell-based; method in brief: as §2
A549 [20] = assay: Induction of apoptosis in human A549 cells assessed as chromatin condensation at 10 uM after 48 hrs by AO/EB double staining based fluorescence microscopy; format: functional, cell-based; method in brief: as §2
DU-145 = assay: Cytotoxicity against human DU145 cells assessed as cell growth inhibition after 48 hrs by MTT assay; format: functional, cell-based; conditions: DU-145, 48 h; method in brief: as §1
A549 [21] = assay: Cell cycle arrest in human A549 cells assessed as accumulation at G2/M phase at 10 uM after 48 hrs by propidium iodide-staining based flow cytometry (reference value: 34.25 +/- 5.75%); format: functional
HT-29 = assay: Cytotoxicity against human HT-29 cells assessed as cell growth inhibition after 48 hrs by MTT assay; format: functional, cell-based; conditions: HT-29, 48 h; method in brief: as §1
A549 [22] = assay: Induction of apoptosis in human A549 cells assessed as horse-shoe shaped nuclei at 1.25 to 10 uM after 48 hrs by DAPI staining-based fluorescence microscopy; format: functional, cell-based
Method in brief: (§4)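 A549 cells were treated for 48 h, washed with PBS, and permeabilised with 0.1% Tween 20 for 10 min. They were stained with 1 μM DAPI and viewed by fluorescence microscopy (ex 359/em 461 nm, DAPI filter) at 200X.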

A549 [23] = assay: Induction of apoptosis in human A549 cells assessed as necrotic cells at 10 uM after 48 hrs by Annexin-V/propidium iodide staining based flow cytometry (reference value: 0.63%); format: functional
A549 [24] = assay: Induction of apoptosis in human A549 cells assessed as membrane blebbing at 10 uM after 48 hrs by AO/EB double staining based fluorescence microscopy; format: functional, cell-based; method in brief: as §2
A549 [25] = assay: Induction of apoptosis in human A549 cells assessed as nuclei condensation at 1.25 to 10 uM after 48 hrs by DAPI staining-based fluorescence microscopy; format: functional, cell-based; method in brief: as §4
A549 [26] = assay: Induction of apoptosis in human A549 cells assessed as late apoptotic cells at 2.5 uM after 48 hrs by Annexin-V/propidium iodide staining based flow cytometry (reference value: 0.71%); format: functional
A549 [27] = assay: Induction of apoptosis in human A549 cells assessed as early apoptotic cells at 10 uM after 48 hrs by Annexin-V/propidium iodide staining based flow cytometry (reference value: 5.27%); format: functional
A549 [28] = assay: Induction of apoptosis in human A549 cells assessed as viable cells at 10 uM after 48 hrs by Annexin-V/propidium iodide staining based flow cytometry (reference value: 93.39%); format: functional; conditions: A549, 48 h, read-out: Activity
A549 [29] = assay: Induction of mitochondrial membrane potential loss in human A549 cells assessed as increase in depolarized cell population after 24 hrs by JC-1-dye based flow-cytometry
A549 [30] = assay: Cytotoxicity against human A549 cells assessed as cell growth inhibition after 48 hrs by MTT assay; format: functional, cell-based; conditions: A549, 48 h; method in brief: as §1
A549 [31] = assay: Induction of apoptosis in human A549 cells after 48 hrs by Annexin-V/propidium iodide staining based flow cytometry; format: functional, cell-based
A549 [32] = assay: Induction of apoptosis in human A549 cells assessed as necrotic cells at 1.25 uM after 48 hrs by Annexin-V/propidium iodide staining based flow cytometry (reference value: 0.63%); format: functional
A549 [33] = assay: Induction of apoptosis in human A549 cells assessed as late apoptotic cells at 5 uM after 48 hrs by Annexin-V/propidium iodide staining based flow cytometry (reference value: 0.71%); format: functional

Q: Which results are given for `COc1cc2c3c(c4cc(OC)c(OC)cc4c2cc1OC)C(c1ccc2c(c1)OCO2)CC(=O)N3` (stereo not drawn)?
A: IC50 (HCT-116): 7.61 µM; Activity (A549 [1]): Active; Activity (A549 [2]): 1.93%; viability at 2.5 µM (A549 [3]): 81.8%; Activity (A549 [4]): Dose-dependent effect; Activity (A549 [5]): 17.3%; viability at 5 µM (A549 [6]): 74.2%; Activity (A549 [7]): Dose-dependent effect; Activity (A549 [8]): 0.01%; Activity (A549 [9]): 9.5%; IC50 [10]: 5.15 µM; Activity (A549 [11]): Dose-dependent effect; Activity (A549 [12]): 24.86%; IC50 (PC-3): 12.1 µM; viability at 1.25 µM (A549 [13]): 89.1%; Activity (A549 [14]): 31.22%; Activity (A549 [15]): Dose-dependent effect; IC50 (MCF7): 9.59 µM; Activity (A549 [16]): 79.8%; Activity (A549 [17]): 0.01%; Activity (A549 [18]): 1.32%; Activity (A549 [19]): Active; Activity (A549 [20]): Active; IC50 (DU-145): 17.5 µM; Activity (A549 [21]): 61.2%; IC50 (HT-29): 7.84 µM; Activity (A549 [22]): Active; Activity (A549 [23]): 0.01%; Activity (A549 [24]): Active; Activity (A549 [25]): Active; Activity (A549 [26]): 0.85%; Activity (A549 [27]): 50.6%; viability at 10 µM (A549 [28]): 47.5%; Activity (A549 [29]): Dose-dependent effect; IC50 (A549 [30]): 3.17 µM; Activity (A549 [31]): Dose-dependent effect; Activity (A549 [32]): 0.09%; Activity (A549 [33]): 0.92%
